Measurements taken from ChEMBL document CHEMBL1177688, “Synthesis of novel pyrazolic analogues of chalcones and their 3-aryl-4-(3-aryl-4,5-dihydro-1H-pyrazol-5-yl)-1-phenyl-1H-pyrazole derivatives as potential antitumor agents” (2010).

Legend:
Format in all cases: functional
[1] = tested on: Hs-578T; assay: Antiproliferative activity against human Hs 578T cells after 48 hrs by SRB assay; conditions: read-out: LC50 (the source's name)
In short: (§1)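 NCI 60-cell-line human tumour panel, secondary five-dose screen. Compounds tested at 100, 10, 1.0, 0.1 and 0.01 µM with 48 h continuous exposure. Cell growth was estimated by sulforhodamine B protein staining. GI50 is the concentration giving a 50% reduction in net protein increase relative to untreated control cells over the incubation. TGI and LC50 were also derived.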

[2] = tested on: OVCAR-4; assay: Antiproliferative activity against human OVCAR4 cells after 48 hrs by SRB assay; conditions: OVCAR-4, 48 h, read-out: LC50 (the source's name); in short: as §1
[3] = tested on: SW-620; assay: Antiproliferative activity against human SW620 cells after 48 hrs by SRB assay; conditions: SW-620, 48 h; in short: as §1
[4] = tested on: A549; assay: Antiproliferative activity against human A549 cells after 48 hrs by SRB assay; conditions: A549, 48 h, read-out: LC50 (the source's name); in short: as §1
[5] = tested on: PC-3; assay: Antiproliferative activity against human PC3 cells after 48 hrs by SRB assay; conditions: PC-3, 48 h; in short: as §1
[6] = tested on: HT-29; assay: Antiproliferative activity against human HT-29 cells after 48 hrs by SRB assay; conditions: HT-29, 48 h, read-out: LC50 (the source's name); in short: as §1
[7] = tested on: NCI/ADR-RES; assay: Antiproliferative activity against human NCI/ADR-RES cells after 48 hrs by SRB assay
In short: (§2)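 NCI 60-cell human tumour line panel. Continuous 48 h drug exposure at five concentrations (100, 10, 1.0, 0.1, 0.01 µM). Cell growth estimated by sulforhodamine B protein staining. GI50 = concentration giving 50% reduction in net protein increase versus control cells over the incubation. LC50 = molar concentration killing 50% of cells.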

[8] = tested on: Malme-3M; assay: Antiproliferative activity against human MALME-3M cells after 48 hrs by SRB assay; conditions: for CC50: read-out: LC50 (the source's name); in short: as §1
[9] = tested on: ACHN; assay: Antiproliferative activity against human ACHN cells after 48 hrs by SRB assay; in short: as §2
[10] = tested on: TK-10; assay: Antiproliferative activity against human TK10 cells after 48 hrs by SRB assay; conditions: TK-10, 48 h; for CC50: read-out: LC50 (the source's name); in short: as §1
[11] = tested on: UACC-257; assay: Antiproliferative activity against human UACC257 cells after 48 hrs by SRB assay; conditions: UACC-257, 48 h; in short: as §1
[12] = tested on: OVCAR-8; assay: Antiproliferative activity against human OVCAR8 cells after 48 hrs by SRB assay; conditions: OVCAR-8, 48 h; for CC50: read-out: LC50 (the source's name); in short: as §1
[13] = tested on: MDA-MB-435; assay: Antiproliferative activity against human MDA-MB-435 cells after 48 hrs by SRB assay; conditions: MDA-MB-435, 48 h, read-out: LC50 (the source's name); in short: as §1
[14] = tested on: SN12C; assay: Antiproliferative activity against human SN12C cells after 48 hrs by SRB assay; conditions: read-out: LC50 (the source's name); in short: as §1
[15] = tested on: HCT-15; assay: Antiproliferative activity against human HCT15 cells after 48 hrs by SRB assay; conditions: HCT-15, 48 h; for CC50: read-out: LC50 (the source's name); in short: as §1
[16] = tested on: CCRF-CEM; assay: Antiproliferative activity against human CCRF-CEM cells after 48 hrs by SRB assay; conditions: read-out: LC50 (the source's name); in short: as §1
[17] = tested on: HOP-62; assay: Antiproliferative activity against human HOP62 cells after 48 hrs by SRB assay; conditions: HOP-62, 48 h; in short: as §1
[18] = tested on: HL-60; assay: Antiproliferative activity against human HL-60(TB) cells after 48 hrs by SRB assay; conditions: HL-60, 48 h; in short: as §1
[19] = tested on: K562; assay: Antiproliferative activity against human K562 cells after 48 hrs by SRB assay; conditions: K562, 48 h; in short: as §1
[20] = tested on: MOLT-4; assay: Antiproliferative activity against human MOLT4 cells after 48 hrs by SRB assay; conditions: MOLT-4, 48 h; in short: as §1
[21] = tested on: OVCAR-3; assay: Antiproliferative activity against human OVCAR-3 cells after 48 hrs by SRB assay; conditions: OVCAR-3, 48 h; in short: as §1
[22] = tested on: 786-0; assay: Antiproliferative activity against human 786-0 cells after 48 hrs by SRB assay; conditions: 786-0, 48 h; in short: as §1
[23] = read-out: LC50 (the source's name)

SMILES: COc1ccc(C2=NN(C(C)=O)C(c3cn(-c4ccccc4)nc3-c3ccc(Cl)cc3)C2)cc1 (centres undefined)
- CC50 [1]: > 100 µM
- CC50 [2]: > 100 µM
- GI50 [3]: 3.48 µM
- CC50 [3, 23]: > 100 µM
- CC50 [4]: > 100 µM
- GI50 [5]: 2.35 µM
- CC50 [5, 23]: > 100 µM
- CC50 [6]: > 100 µM
- GI50 [7]: 1.8 µM
- CC50 [8]: > 100 µM
- GI50 [9]: 1.82 µM
- CC50 [10]: > 100 µM
- GI50 [11]: > 100 µM
- LC50 (concentration killing 50% of cells) [11]: > 100 µM
- CC50 [12]: > 100 µM
- CC50 [13]: > 100 µM
- CC50 [14]: > 100 µM
- GI50 [15]: 3.09 µM
- CC50 [15]: > 100 µM

SMILES: O=C(/C=C/c1cn(-c2ccccc2)nc1-c1ccc([N+](=O)[O-])cc1)c1ccc(Cl)cc1
- CC50 [16]: > 100 µM
- CC50 [4]: > 100 µM
- GI50 [17]: 26 µM
- CC50 [17, 23]: > 100 µM
- CC50 [6]: > 100 µM
- GI50 [7]: 4.64 µM
- CC50 [7, 23]: > 100 µM
- GI50 [18]: > 100 µM
- CC50 [18, 23]: > 100 µM
- GI50 [8]: 2.44 µM
- CC50 [8]: > 100 µM
- GI50 [9]: 4.27 µM
- CC50 [9, 23]: > 100 µM
- GI50 [10]: 3.12 µM
- CC50 [10]: > 100 µM
- GI50 [11]: > 100 µM
- LC50 (concentration killing 50% of cells) [11]: > 100 µM
- GI50 [12]: 6.32 µM
- CC50 [12]: > 100 µM
- CC50 [13]: > 100 µM
- GI50 [19]: 0.09 µM
- CC50 [19, 23]: > 100 µM
- CC50 [14]: > 100 µM
- GI50 [20]: 0.87 µM
- CC50 [20, 23]: > 100 µM
- CC50 [15]: > 100 µM
- GI50 [21]: 1.96 µM
- CC50 [21, 23]: > 100 µM
- GI50 [22]: 3.94 µM
- CC50 [22, 23]: > 100 µM
